Measurements from publication PMC9796011 (Journal of Gastroenterology and Hepatology, 2022).

Legend:
[1] = test system: patients with biologic‐resistant CD; test: Phase 2a trial: Crohn's disease activity index; assay type: in vivo, human; conditions: 10 + 15 ng/kg/min groups pooled, mean ± SD
Outline: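 Patients (n = 24) were randomized 1:1:1 in blocks of three to placebo or 10 or 15 ng/kg/min test compound, infused 8 h/day for 7 days alongside ongoing biologic. Doctors scored CDAI by questionnaire at baseline and at 4, 6, 8, 16 and 24 weeks. Response was a drop of ≥50 points; remission was CDAI ≤150. Changes are mean ± SD, compared by t-test/ANOVA and, over 0–24 weeks, by a mixed-effects model.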

[2] = test system: patients with biologic‐resistant CD; test: Safety evaluation: adverse events, vital signs; assay type: in vivo, human
Outline: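 All 24 patients, hospitalized for the 7-day infusion of placebo or 10 or 15 ng/kg/min test compound (8 h/day), were assessed for AEs and SAEs throughout the study. Vital signs, blood and urine tests and 12-lead ECG were taken at set times after dosing, with screening within 2 weeks before therapy. Patients with systolic BP <90 mmHg or pulse <45 bpm were excluded.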

[3] = Plasma concentration of adrenomedullin; assay type: in vivo; conditions: human, intravenous
Outline: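 Blood was drawn before and at 4, 8 and 10 h after the start of the 8-h infusion (10 or 15 ng/kg/min) on days 1 and 7, and at 4 and 8 weeks. Test compound was measured by automated ELISA. Cmax and Tmax were read directly from the data; AUC was computed over 0–10 h. Values are mean ± SD.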

[4] = test system: patients with biologic‐resistant CD; test: CRP, fecal calprotectin and FIT; assay type: in vivo, human; conditions: CRP at 2, 4, 8 weeks; fecal calprotectin and FIT at 1 week; data not shown
Outline: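 Adults with biologic-resistant CD at 16 Japanese centres were randomized 1:1:1 to placebo or 10 or 15 ng/kg/min of test compound, infused 8 h/day for 7 days from the day of biologic dosing. CRP was measured at 2, 4 and 8 weeks. Stool was collected before dosing and on day 8 for fecal calprotectin (fluorescence enzyme immunoassay) and FIT by a commercial lab. Groups were compared by t-test and ANOVA with Fisher's test.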

[5] = Trough level of infliximab; assay type: in vivo, human; conditions: CD patients; 4 and 8 weeks vs day 1
Outline: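 Serum was collected immediately before each biologic dose. Infliximab trough levels were measured by ELISA at a contract lab in patients given placebo or 10 or 15 ng/kg/min test compound, infused 8 h/day for 7 days starting on the day of biologic dosing; changes were assessed at 8 weeks.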

Crohn's disease = conditions: cited from earlier work

CC[C@H](C)[C@H](NC(=O)[C@H](CCC(N)=O)NC(=O)[C@H](Cc1c[nH]cn1)NC(=O)[C@H](C)NC(=O)[C@H](CC(C)C)NC(=O)[C@H](CCCCN)NC(=O)[C@H](CCC(N)=O)NC(=O)[C@@H](NC(=O)[C@@H](NC(=O)[C@@H]1CSSC[C@H](NC(=O)CNC(=O)[C@H](Cc2ccccc2)NC(=O)[C@H](CO)NC(=O)[C@H](CCCNC(=N)N)NC(=O)[C@H](CC(C)C)NC(=O)CNC(=O)[C@H](CCC(N)=O)NC(=O)[C@H](Cc2ccccc2)NC(=O)[C@H](CC(N)=O)NC(=O)[C@H](CC(N)=O)NC(=O)[C@H](CCSC)NC(=O)[C@H](CO)NC(=O)[C@H](CCC(N)=O)NC(=O)[C@H](CCCNC(=N)N)NC(=O)[C@@H](N)Cc2ccc(O)cc2)C(=O)N[C@@H](CCCNC(=N)N)C(=O)N[C@@H](Cc2ccccc2)C(=O)NCC(=O)N[C@@H]([C@@H](C)O)C(=O)N1)[C@@H](C)O)C(C)C)C(=O)N[C@@H](Cc1ccc(O)cc1)C(=O)N[C@@H](CCC(N)=O)C(=O)N[C@@H](Cc1ccccc1)C(=O)N[C@H](C(=O)N[C@@H](CC(=O)O)C(=O)N[C@@H](CCCCN)C(=O)N[C@@H](CC(=O)O)C(=O)N[C@@H](CCCCN)C(=O)N[C@@H](CC(=O)O)C(=O)N[C@@H](CC(N)=O)C(=O)N[C@H](C(=O)N[C@@H](C)C(=O)N1CCC[C@H]1C(=O)N[C@@H](CCCNC(=N)N)C(=O)N[C@@H](CO)C(=O)N[C@@H](CCCCN)C(=O)N[C@H](C(=O)N[C@@H](CO)C(=O)N1CCC[C@H]1C(=O)N[C@@H](CCC(N)=O)C(=O)NCC(=O)N[C@@H](Cc1ccc(O)cc1)C(N)=O)[C@@H](C)CC)C(C)C)[C@@H](C)O [Adrenomedullin]
Changes in CDAI ([1]; 4 weeks, n = 16): −71 ± 83
Changes in CDAI ([1]; 6 weeks, n = 14): −72 ± 67
Changes in CDAI (primary endpoint) ([1]; 8 weeks, n = 15): −81 ± 73
Changes in CDAI ([1]; 16 weeks, n = 10): −61 ± 51
Changes in CDAI ([1]; 24 weeks, n = 9): −81 ± 46
Any adverse events, patients (%) ([2]; 10 ng/kg/min, 8 patients): 7 (88%)
Deaths ([2]; 10 ng/kg/min, 8 patients): 0
Decrease in body weight, patients (%) ([2]; 10 ng/kg/min, 8 patients): 0
Dehydration, patients (%) ([2]; 10 ng/kg/min, 8 patients): 0
Dizziness, patients (%) ([2]; 10 ng/kg/min, 8 patients): 1 (13%)
Fever up, patients (%) ([2]; 10 ng/kg/min, 8 patients): 0
Flushing, patients (%) ([2]; 10 ng/kg/min, 8 patients): 1 (13%)
Head discomfort, patients (%) ([2]; 10 ng/kg/min, 8 patients): 0
Headache, patients (%) ([2]; 10 ng/kg/min, 8 patients): 3 (38%)
Increase in transaminase level, patients (%) ([2]; 10 ng/kg/min, 8 patients): 0
Lumbago, patients (%) ([2]; 10 ng/kg/min, 8 patients): 0
Moderate to severe adverse events, patients (%) ([2]; 10 ng/kg/min, 8 patients): 1 (13%)
Nasopharyngitis, patients (%) ([2]; 10 ng/kg/min, 8 patients): 1 (13%)
Palpitation, patients (%) ([2]; 10 ng/kg/min, 8 patients): 1 (13%)
Rash, patients (%) ([2]; 10 ng/kg/min, 8 patients): 1 (13%)
Right bundle branch block, patients (%) ([2]; 10 ng/kg/min, 8 patients): 0
Serious adverse events, patients (%) ([2]; 10 ng/kg/min, 8 patients): 0
Vomiting, patients (%) ([2]; 10 ng/kg/min, 8 patients): 0
Any adverse events, patients (%) ([2]; 15 ng/kg/min, 8 patients): 8 (100%)
Deaths ([2]; 15 ng/kg/min, 8 patients): 0
Decrease in body weight, patients (%) ([2]; 15 ng/kg/min, 8 patients): 0
Dehydration, patients (%) ([2]; 15 ng/kg/min, 8 patients): 1 (13%)
Dizziness, patients (%) ([2]; 15 ng/kg/min, 8 patients): 0
Fever up, patients (%) ([2]; 15 ng/kg/min, 8 patients): 3 (38%)
Flushing, patients (%) ([2]; 15 ng/kg/min, 8 patients): 1 (13%)
Head discomfort, patients (%) ([2]; 15 ng/kg/min, 8 patients): 1 (13%)
Headache, patients (%) ([2]; 15 ng/kg/min, 8 patients): 7 (88%)
Increase in transaminase level, patients (%) ([2]; 15 ng/kg/min, 8 patients): 1 (13%)
Lumbago, patients (%) ([2]; 15 ng/kg/min, 8 patients): 0
Moderate to severe adverse events, patients (%) ([2]; 15 ng/kg/min, 8 patients): 3 (38%)
Nasopharyngitis, patients (%) ([2]; 15 ng/kg/min, 8 patients): 2 (25%)
Palpitation, patients (%) ([2]; 15 ng/kg/min, 8 patients): 2 (25%)
Rash, patients (%) ([2]; 15 ng/kg/min, 8 patients): 1 (13%)
Right bundle branch block, patients (%) ([2]; 15 ng/kg/min, 8 patients): 1 (13%)
Vomiting, patients (%) ([2]; 15 ng/kg/min, 8 patients): 1 (13%)
Changes in blood pressure and pulse rate ([2]; all groups, throughout the drug administration period, data not shown): did not observe any statistically significant changes
AUC(0-t) ([3]; 10 ng/kg/min): 0.247 ± 0.06 ng·h/mL
AUC(0-t) ([3]; 15 ng/kg/min): 0.441 ± 0.245 ng·h/mL
Cmax ([3]; 15 ng/kg/min): 0.0653 ± 0.043 ng/mL
Changes in CRP levels, fecal calprotectin and FIT versus placebo [4]: no differences
Trough levels of biologics (infliximab, adalimumab) after AM administration [5]: did not change

Infliximab
Annual risk of loss of infliximab response (Crohn's disease): 13 % per patient‐year
